# Candida biofilm = kills Candida albicans biofilms. C. albicans biofilm + clotrimazole, Alamar Blue. inhibition, % at 6 µM. 85,000 compounds, 0.14% hits;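 active means inhibition above 20%; inactive means inhibition below 20%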;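 further: preformed 24 hr biofilms exposed to compound for 48 hr; 0% = biofilm without compound and 100% = blank killed by clotrimazole plus chlorhexidine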
# DAT uptake mod = modulates human dopamine transporter uptake under cocaine. Q01959. LLC-PK1 hDAT cells, [14C]-dopamine uptake with cocaine IC80; actives deviate in either direction. B-score at 10 µM. 110,000 compounds, 1.3% hits. AID 449768;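 active means Z score or B-score, a plate-position-corrected score, falls beyond the plate's 99.7% confidence bounds, in either direction; inactive means both scores lie inside the 99.7% bounds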;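 further: scored against the spread of the other compound wells on the same plate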
# MMP-13 inhibitor = blocks human MMP13 activity; 65,000 compounds, 0.07% hits; inhibition, % at 4 µM; MMP-13 fTHP FRET cleavage, Mca fluorescence; P45452;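 active means inhibition above the mean of compound-free control plate wells plus 3 SD, cut at about 14% in these data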;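 further: 0% = DMSO wells and 100% = wells with reference MMP-13 inhibitor after basal subtraction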
# D1 allo mod = D1 dopamine receptor (human) allosteric modulation; P21728; HEK293 D1, CRE-luciferase, dopamine EC30 potentiation; actives deviate in either direction; B-score at 10 µM; 58,000 compounds, 5.9% hits; AID 641;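 active means luminescence count or its row- and column-corrected plate score outside the 99.7% band of the plate's sample wells, on either side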
# Target sequence (P21728 whole entry, looked up): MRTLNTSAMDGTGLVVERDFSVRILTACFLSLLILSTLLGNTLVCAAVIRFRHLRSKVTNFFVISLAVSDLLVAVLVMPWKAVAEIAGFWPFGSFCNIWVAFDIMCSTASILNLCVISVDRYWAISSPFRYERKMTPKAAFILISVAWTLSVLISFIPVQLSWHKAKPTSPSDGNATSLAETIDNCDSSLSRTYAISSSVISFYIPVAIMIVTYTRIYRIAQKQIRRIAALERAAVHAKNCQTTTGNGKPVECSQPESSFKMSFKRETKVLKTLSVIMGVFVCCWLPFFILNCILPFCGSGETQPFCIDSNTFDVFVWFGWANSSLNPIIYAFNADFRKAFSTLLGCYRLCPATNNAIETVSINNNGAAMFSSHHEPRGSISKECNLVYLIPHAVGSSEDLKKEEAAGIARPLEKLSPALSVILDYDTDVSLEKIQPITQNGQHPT
# AP ELISA ortho = orthogonal test for alternative complement pathway inhibitors. Human serum alternative complement pathway, LPS-coated ELISA, C3 deposition; tested in compound mixtures. inhibition, % at 5 µM. 62,000 compounds, 0.08% hits. AID 1235;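 active means inhibition above 30% in each of the two pooled mixtures holding the compound, so the lower value exceeds 30%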;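 further: 0% = serum in Mg-EGTA without compound and 100% = EDTA serum blank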
#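 Assay system: human serum alternative complement pathway, C3 deposition on LPS-coated wells; Dosing: 5 µM per compound in ten-compound mixtures; Detection: Anti-C3 ELISA, OD 450 nm; Buffer or medium: Mg2+-EGTA GVB++ buffer containing human serum at 1:15 dilution; Timing: 1 h at 37 °C; Replication: two different pools per compound.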
# * hit, by the source's call; i = inactive; . = not tested or not shown; ! = a repeat was not active. Many of the other results were omitted from the sample, so hits are more common in it than they were.
SMILES,Candida biofilm,DAT uptake mod,MMP-13 inhibitor,D1 allo mod,AP ELISA ortho
Cc1noc(C)c1S(=O)(=O)Nc1ccc(C(=O)NC2CCCCCC2)cc1,.,.,4,1.7,9
Cc1cc(C(=O)NCCCN2CCN(c3cc(Cl)ccc3C)CC2)n(-c2ccccc2)n1,5,-0.3,.,.,.
O=C(/C=C/c1ccccc1)NC(NC(=S)Nc1cccc(Cl)c1)C(Cl)(Cl)Cl (stereo unspecified),.,-7.3*,.,.,.
CN(CC(=O)NCc1cccs1)S(=O)(=O)c1cccc2nsnc12,3,-9.1*,4,-0.82,17
O=C(CSc1nnc2scc(-c3ccccc3)n12)N1CCN(Cc2ccccc2)CC1,-5,2.1*,-2,1.4,9
Cc1ccc(-n2c(SCc3ccc(C#N)cc3)nnc2-c2ccccn2)cc1,9,-7.7*,1,-4*,-4
Oc1ccc(-c2nccc(-c3cccs3)n2)cc1,.,1,.,.,.
CC(NC(=O)CN1CCCC1)C12CC3CC(CC(C3)C1)C2 (stereo unspecified),7,-5.6*,.,.,.
Oc1cccc2ccc(Nc3ccccn3)nc12,11,1.1,5,-4.1*,13
C[C@@H]1CCC[C@@]2(O[C@H](CCO)C[C@H](O)[C@H]2O)O1,.,-1.5,.,.,.
CCOC(=O)[C@@H]1[C@H]2COc3cc(OC)ccc3[C@@H]2N2C(=O)N(c3ccc(Cl)cc3)C(=O)[C@]12C,.,0.2,.,.,.
COc1ccc(-c2ncccc2O)cc1,2,-0.22,.,.,.
CCN1CCN(c2cc(C)c3cc(NC(=O)c4ccc5c(c4)OCO5)ccc3n2)CC1,.,0.74,-1,-5*,17
Cc1cccc(C)c1OCc1nnc2c3cnn(C)c3ncn12,0,0.87,1,0.4,-12
COc1ccc(N/C=C/C(=O)c2ccc(Oc3ncccn3)cc2)cc1,.,0.35,.,.,.
CN(C)c1ccc(O)c2c1CC1CC3[C@@H](N(C)C)C(=O)C(C(N)=O)=C(O)[C@]3(O)C(=O)C1=C2O (stereo partly specified),25*,-0.15,1,0.076,19
O=C(CN1CCC(n2nnc3ccccc32)CC1)Nc1ccc2c(c1)CCC2,7,3.1*,0,.,1
CCNS(=O)(=O)c1ccc(Br)c(OC)c1,5,-1.2,.,.,.
CCOC(=O)c1cnn(-c2ccccc2)c1-n1cccc1C(=O)C(=O)Nc1ccc(OC)cc1,.,0.74,.,.,.
COc1cc(Cl)c(S(=O)(=O)NCc2ccccn2)cc1Cl,5,-1.6,.,.,.
CCOC(=O)COC(=O)c1ccc(O)cc1,5,-1.7,3,0.002,4
Cc1c(NC(=O)COC(=O)C(c2ccc(Cl)cc2)C(C)C)c(=O)n(-c2ccccc2)n1C (stereo unspecified),.,-7.9*,.,.,.
CCCCN(C)C(=O)C1CCC(=O)N(c2cc(OC)c(OC)c(OC)c2)C1c1ccc(OC)cc1 (stereo unspecified),5,-8.4*,0,-0.86,22
COC(=O)c1cc(NC(=O)Cc2ccc(OC)cc2)cc(C(=O)OC)c1,-5,0.31,.,.,.
Cn1nc(-c2ccc(Cl)cc2)c2cc(C(=O)NCCN3CCOCC3)sc21,12,2.6*,-119,-0.75,12
SMILES,Candida biofilm,DAT uptake mod,MMP-13 inhibitor,D1 allo mod,AP ELISA ortho
CC(=O)c1ccc(NC(=O)Nc2cccc(Cl)c2)cc1,4,-3.9*,.,.,.
CN(C)CCCNCC(=O)Nc1ccccc1N1CCOCC1,.,-7.7*,.,.,.
CCN1CCN(c2nc(-c3cccnc3)nc3ccccc23)CC1,5,-0.18,2,-4.3*,17
O=C(c1ccccc1)N1CCCC(c2nc3c(nnn3Cc3ccccc3)c(=O)[nH]2)C1 (stereo unspecified),8,2.2,0,0.74,-34
Cc1csc(NC(C)c2nc3cc(C(F)(F)F)ccc3n2CCCO)n1 (stereo unspecified),.,-2.7*,.,.,.
C/C(Nc1ccccc1)=C(/C#N)C(N)=O,-4,-0.79,.,.,.
CCCCCCCCCCCCN1[C@@H](CC(=O)O)c2cc(F)ccc2S1(=O)=O,.,-1,.,.,.
COc1cc(C)nc(NCc2ccccc2)n1,-2,-1,3,0.0077,8
O=C(N1CCN(c2ccccn2)CC1)N1c2ccccc2Sc2ccccc21,11,.,2,-0.01,13
Cc1cc2nc3n(c2cc1C)CC1CC(C(=O)NCc2cccc(C(F)(F)F)c2)N(C)C31 (stereo unspecified),.,0.81,.,.,.
CCOC(=O)CCCNC(=O)COC(=O)c1ccc(O)cc1,.,2.5*,.,.,.
COc1ccc(N2CCN(CCNC(=O)CCCn3c(=O)[nH]c4cc(Cl)ccc4c3=O)CC2)cc1,.,-1.1,3,-2,7
COc1ccc(N2CCN(C(=O)CC3NC4CCCCC4NC3=O)CC2)cc1 (stereo unspecified),.,0.84,3,1.5,13
COC(=O)[C@@H]1C[C@H]2CC[C@H](O)C[C@H]2N1Cc1ccccc1OS(=O)(=O)c1ccc(C)cc1,.,0.73,.,.,.
CCOC(=O)c1cnc(SC2CC(=O)N(c3ccccc3)C2=O)nc1N (stereo unspecified),6,-1.2,.,.,.
O=C(CNS(=O)(=O)c1cccs1)N1CCN(c2ccccn2)CC1,5,-1.3,-4,-0.83,1
CCc1ccc2c(c1)C(c1ccc([N+](=O)[O-])cc1)=NNC(c1ccc(F)cc1)=N2,.,-1.3,.,.,.
COCCN1Cc2cccc(C(=O)Nc3cc(C)cc(C)c3)c2C1=O,2,1.8*,3,-0.075,-8
COCCN1Cc2cccc(C(=O)Nc3c(C)cc(C)cc3C)c2C1=O,3,0.68,2,0.22,5
CCCCNC(=O)c1onc(CSc2cccc3ccccc23)c1C(=O)O,.,0.45,.,.,.
O=C(O)C(c1ccccc1)C1(O)CCCC1 (stereo unspecified),0,1.7*,6,.,14
N=c1c2c(-c3ccccc3)c(-c3ccccc3)n(Cc3ccco3)c2ncn1Cc1ccccc1,43*,2.4,.,.,.
CC1(C)Cc2c(C#N)c(SCC(=O)c3ccccc3)nc(N3CCOCC3)c2CO1,1,1.2,4,-3.3*,21
COc1cc(C2C3C(=O)N(c4ccc(F)cc4)C(=O)C3ON2c2ccccc2)ccc1O (stereo unspecified),0,-6.9*,1,-0.58,.
COc1ccc2cc3cc(C(=O)NCc4ccccn4)oc3nc2c1,.,-0.79,i,0.064,-7
SMILES,Candida biofilm,DAT uptake mod,MMP-13 inhibitor,D1 allo mod,AP ELISA ortho
CCCc1cc2c(=O)c(-c3ccc4c(c3)OCCO4)c(C)oc2cc1OS(C)(=O)=O,.,2.8*,.,.,.
COc1ccc(-c2csc(NC(=O)CC(C)C)n2)cc1,9,-1.7,.,.,.
Cc1ccc(NC(=O)CS(=O)CC(=O)NC(C)CCc2ccco2)cc1Cl (stereo unspecified),5,-0.38,2,0.16,14
CN(c1ccc(O)cc1)c1nc(-c2ccccc2)cs1,10,.,20*,.,-3
COCCn1c(C)cc(C(=O)COC(=O)C23CC4CC(CC(O)(C4)C2)C3)c1C,8,-0.038,-1,-4.6*,9
Cn1c(=O)c2c(SCC(=O)N3CCC(Cc4ccccc4)CC3)nc(C3CC3)nc2n(C)c1=O,9,.,-2,-5.7*,3
COc1ccc(S(=O)(=O)N2CCN(c3c(C)cccc3C)CC2)cc1OC,11,0.27,10,0.35,15
COc1ccc(C(=O)Nc2ccc3oc(Cc4ccc(Cl)cc4)nc3c2)cc1OC,16,0.99,.,.,.
Cc1ccc2c(c1)C(N1CCCC1=O)CC(c1ccco1)N2 (stereo unspecified),.,0.39,-5,-4.4*,-3
